# A selection: hits, their analogues and other compounds. The true share with any hit is near 3.5%.
# MrgX1 antagonist = antagonists of human MrgX1 receptor, primary screen, HEK293 cells, Fluo-4 calcium flux | Mas-related G-protein coupled receptor member X1 (Homo sapiens), Q96LB2 | BAM8-22 antagonism; hits give low values | B-score at 10 µM | actives 1.3% (n = 310,000);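 active means calcium-response B-score plate-corrected more than 3 library SD below zero, starting fluorescence within 5 deviations, no agonist response on first addition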;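 further: peak minus trough fluorescence over baseline after final BAM8-22 challenge near maximal dose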
# Target sequence (Q96LB2 whole entry, looked up): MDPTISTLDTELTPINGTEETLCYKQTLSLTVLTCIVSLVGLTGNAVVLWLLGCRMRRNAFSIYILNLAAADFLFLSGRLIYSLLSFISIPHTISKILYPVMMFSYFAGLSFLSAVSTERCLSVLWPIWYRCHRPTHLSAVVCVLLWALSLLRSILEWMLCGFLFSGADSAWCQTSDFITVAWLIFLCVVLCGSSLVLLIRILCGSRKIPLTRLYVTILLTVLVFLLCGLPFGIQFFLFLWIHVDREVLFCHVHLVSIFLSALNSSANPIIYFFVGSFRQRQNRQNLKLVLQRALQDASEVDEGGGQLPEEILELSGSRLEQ
# MrgX1 allo act = positive allosteric modulators of MrgX1, primary screen, HEK293 cells, Fluo-4 calcium flux; Mas-related G-protein coupled receptor member X1 (Homo sapiens), Q96LB2; FDSS; hits give high values; B-score at 10 µM; actives 0.63% (n = 310,000); AID 588675, 2011;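 active means plate-corrected calcium response at least 3 library SD above typical, normal starting fluorescence, not activating the receptor alone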;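 further: compound read alongside a low EC10 to EC30 dose of BAM8-22 agonist; peak minus trough fluorescence over baseline measured at the second addition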
# RGS4 block = RGS4 inhibitors, primary screen, cell-based, HEK293 M3R inducible RGS4, calcium flux | Regulator of G-protein signaling 4 (Homo sapiens), P49798 | Fluo-4 calcium flux; hits give high values; triggered by carbachol at its EC20 | B-score at 10 µM | actives 0.45% (n = 310,000);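 active means B-score, a plate-corrected calcium signal, over three deviations above library mean, with baseline fluorescence within five deviations of library mean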;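 further: RGS4 expression induced by doxycycline in cells with stable M3 receptor; B-score is computed from the integrated fluorescence ratio over baseline after carbachol; higher B-score means a larger calcium signal and so more RGS4 inhibition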
# Target sequence (P49798 whole entry, looked up): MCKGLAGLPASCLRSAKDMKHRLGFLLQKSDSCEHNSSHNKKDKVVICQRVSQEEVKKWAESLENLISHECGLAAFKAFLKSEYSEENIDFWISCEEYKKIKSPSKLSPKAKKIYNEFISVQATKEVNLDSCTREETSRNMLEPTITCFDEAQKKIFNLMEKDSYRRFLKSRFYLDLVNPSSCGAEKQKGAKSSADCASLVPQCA
# RGS4 pot = RGS4 potentiators or activators, primary screen, cell-based, HEK293 M3R inducible RGS4, calcium flux. B-score at 10 µM. actives 0.92% (n = 310,000). carbachol calcium flux Fluo4; hits give low values;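 active means B-score of the integrated calcium signal more than 4 SD below the library mean, with starting fluorescence not abnormally high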;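 further: negative B-score means reduced calcium response which marks RGS4 activation or potentiation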
#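 test system = HEK293 cells with stable M3R and inducible RGS4 | schedule = recording 10 s baseline at 1 Hz, 100 s post-agonist | technique = Fluo4-AM (2 µM) calcium-flux fluorescence, kinetic read | measure = Agonist-evoked peak-minus-minimum fluorescence over baseline, integrated ratio, B score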
# MrgX1 agonist = agonists of human MrgX1 receptor, primary screen, HEK293 cells, Fluo-4 calcium flux; Mas-related G-protein coupled receptor member X1 (Homo sapiens), Q96LB2; Fluo-4 calcium fluorescence, agonist mode; hits give high values; B-score at 10 µM; actives 0.44% (n = 310,000);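 active means calcium response B-score plate-corrected fluorescence ratio at least 3 library SD, with starting fluorescence B-score inside 5 SD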
#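 System: HEK293 cells stably expressing human MrgX1 receptor; Dosing: test compound in the initial addition of three; Schedule: overnight plating, then 30 min 37 °C plus 30 min room-temperature dye loading; Detection: kinetic calcium dye fluorescence, Fluo-4 NW; Controls: per-plate positive and negative controls for Z′ factor.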
# Active calls of the source: *; i = inactive; . = not tested or not shown.
SMILES,MrgX1 antagonist,MrgX1 allo act,RGS4 block,RGS4 pot,MrgX1 agonist
CC(=O)Nc1cccc(NC(=O)CSc2ncc(C(=O)Nc3ccccc3)c(=O)n2C)c1,i,i,5.8*,i,i
CCCCn1c(NC(=O)c2ccccc2Cl)c(C#N)c2nc3ccccc3nc21,i,i,i,i,26*
CCCCc1ncc(CN2CCC(CC3CCCCO3)(C(=O)OCC)CC2)[nH]1 (configuration not stated),i,i,i,i,i
O=C(NCc1ccc(Cl)cc1)c1ccc(Br)o1,i,i,i,i,i
Cc1ccc(C)c2sc(N3CCN(C(=O)c4ccc([N+](=O)[O-])o4)CC3)nc12,-7.5*,i,i,i,i
CCNC(=O)N1CCOCC1,i,i,i,i,i
Cc1onc(-c2c(F)cccc2Cl)c1C(=O)N1C=CC(C(F)(F)F)=NCC1,i,i,i,i,i
Cn1c(=S)n(CCC(=O)O)c2ccccc21,i,i,i,i,i
CCC1CCCCN1S(=O)(=O)c1ccc(C(=O)Nc2nnc(-c3ccccc3Cl)o2)cc1 (configuration not stated),i,i,i,i,38*
Cn1c(SCC(=O)Nc2ccc(C(N)=O)cc2)nc2c(c1=O)SCC2,i,i,i,i,i
Cc1ccc(-c2cc(C(F)F)n3ncc(C(=O)N4CCc5ccccc54)c3n2)cc1,i,i,i,i,i
CC(=O)OCCCN1C(=O)c2ccc(Br)cc2C1=O,i,i,i,i,i
Cc1ccc(NNC(=O)c2ccno2)cc1C,i,i,i,-7.5*,i
Cc1cc(/C=C2\SC(=S)N(Cc3ccco3)C2=O)c(C)n1-c1ccccc1,-4.5*,i,i,i,i
COC(=O)c1ccccc1NC(=S)NC(=O)c1ccccc1,i,i,i,i,i
COc1cccc(S(=O)(=O)Nc2cccc(C(=O)N3CCOCC3)c2)c1,i,i,i,-7.5*,i
O=[N+]([O-])c1ccc(OCCCCN2CCCCC2)cc1,i,i,i,-7.6*,i
COC(=O)C(C)Sc1nc2c(c(=O)n(C)c(=O)n2C)n1CCC(C)C (configuration not stated),i,i,i,i,i
CC(C)[C@H](NC(=O)[C@@H]1Cc2ccccc2CN1C(=O)OC(C)(C)C)C(=O)NCC1CCCO1 (some centres not stated),i,i,i,i,i
COc1ccc(NC(=O)c2cc(-c3cc(Cl)ccc3O)n[nH]2)c(OC)c1,i,i,i,i,i
Cc1cc(C)c[n+](-c2[nH]c(=O)sc2/C=N/NC([S-])=Nc2ccccc2)c1,-6.7*,i,i,i,i
Cc1ccc(CNC(=O)C2CCN(c3nnc(N4CCCC4=O)s3)CC2)cc1,i,i,i,i,i
COc1ccc(C(=O)Nc2ccccc2)cc1NC(=O)c1cccs1,i,i,i,i,i
O=C(CC1C(=O)NCCN1CC1CCCCC1)NCCCN1CCOCC1 (configuration not stated),i,i,i,i,i
CN(C)c1ccc(C=C2C(=O)OC(C)(C(C)(C)C)OC2=O)cc1 (configuration not stated),i,i,i,i,i
SMILES,MrgX1 antagonist,MrgX1 allo act,RGS4 block,RGS4 pot,MrgX1 agonist
O=C(CCc1nc2sc3c(c2c(=O)[nH]1)CCCC3)N1CCN(c2ccccc2)CC1,-7.2*,i,i,i,i
Cc1sc(NC(=O)C2CCCCC2C(=O)O)c(C(N)=O)c1-c1ccc(C(C)C)cc1 (configuration not stated),i,i,i,i,54*
O=S(=O)(c1ccccc1)N1CCN(c2ncnc3scc(-c4ccccc4)c23)CC1,i,i,i,i,i
CNC(=S)N(CCO)Cc1cc2cc3c(cc2[nH]c1=O)OCCO3,i,i,i,i,i
COc1cc(-c2noc(C)c2-c2ccc3[nH]ccc3c2)cc(OC)c1OC,i,i,i,-7.2*,i
COc1ccc(CCNC(=O)C2CCCN2C(=O)Nc2ccc(F)cc2)cc1OC (configuration not stated),i,i,i,i,i
CCCCn1nc(NS(=O)(=O)c2cccc3nonc23)c2cc3cccc(C)c3nc21,i,7.1*,i,i,i
Cc1ccc(NC(=O)CO/N=C/c2ccc(N(C)C)cc2)cc1,-4.8*,i,i,i,i
COc1cc(/C=C(\C#N)c2ccccn2)cc(OC)c1O,i,i,i,i,51*
CCC(C)(C)c1ccc(OCCCC[n+]2cccc(C)c2)c(C(C)(C)CC)c1,.,.,i,-8.1*,.
Cc1cccc(NC(=S)NC2CC3CCCC(C2)N3Cc2ccccc2)c1C (configuration not stated),i,i,i,i,i
CCCCCCN=C1CC(C)(C)CC(=O)/C1=C(/O)CCC,i,i,i,i,i
CCCCNc1c(N)n(CCC)c(=O)[nH]c1=O,i,i,i,i,i
CCNC(=S)N/N=C(\C)c1ccc(Cl)s1,i,i,i,-7.1*,i
COc1ccc(-n2ncc3c(N4CCN(Cc5ccccc5)CC4)ncnc32)cc1,i,i,i,-7.4*,i
COc1cc(C(=O)NC(=S)NNC(=O)c2ccc3c(c2)OCO3)cc(OC)c1OC,i,i,i,i,60*
Cn1c(=O)cc(OCC(=O)NCCCN2CCN(Cc3ccccc3)CC2)c2ccccc21,-4.5*,i,i,i,i
CCOC(=O)C1=C(C)N=c2s/c(=C\c3ccc(OC(C)=O)cc3)c(=O)n2C1/C=C/c1ccccc1 (configuration not stated),i,i,i,-11*,i
O=C(N1CCN(c2ccccn2)CC1)N1c2ccccc2Sc2ccccc21,i,i,i,-7.4*,i
Cn1cnnc1-c1cccc(NC(=O)c2cc(F)c(F)cc2Cl)c1,i,i,i,i,i
CCN(CC)c1ccc(C=C2C(=O)OC(C)(C(C)(C)C)OC2=O)cc1 (configuration not stated),i,i,i,i,56*
